Converted amounts (≈) assume the structure as drawn.
How the values were obtained:
[1] = Cytotoxicity against human erythrocytes assessed as hemolysis by spectrometric analysis; format: cell-based, Erythrocyte
Procedure, shortened: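 Human heparinized red blood cells were washed in PBS at pH 7.0 and suspended at 4% in sterile 5% glucose. Compounds from DMSO stocks were diluted in 5% glucose to final concentrations of 250 to 0.24 µg/ml and incubated with the cells at 37 °C. Released hemoglobin was read at 540 nm. HC50 is the concentration giving 50% lysis relative to the drug-free value.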

[2] = test system: Trichophyton rubrum; assay: Antifungal activity against Trichophyton rubrum C 113 2000; format: functional
Procedure, shortened: (§1)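 Dermatophytes tested by CLSI M38-A2 microdilution in MOPS-buffered RPMI-1640 at pH 7.0. Inoculum 1-5 × 10^3 CFU/mL; compounds 250 to 0.24 µg/ml in twofold steps, final DMSO <1%. Incubated at 28 °C in a moist, dark chamber and read according to control growth. MIC is the lowest concentration with complete inhibition. MFC is the lowest concentration with no growth after duplicate subculture on SDA.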

[3] = test system: Aspergillus flavus; assay: Antifungal activity against Aspergillus flavus ATCC 9170; format: functional
Procedure, shortened: (§2)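 Broth microdilution per CLSI M38-A2 in RPMI-1640 with MOPS at pH 7.0. Inoculum 1-5 × 10^3 CFU/mL, with twofold compound dilutions spanning 250-0.24 µg/ml (final DMSO <1%). Plates incubated at 35 °C, moist and dark, and read when the control fungus had grown. MIC is total growth inhibition. MFC comes from subculturing clear wells in duplicate onto SDA.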

[4] = test system: SF-268; assay: Cytotoxicity against human SF268 cells assessed as cell growth after 2 days by sulforhodamine B assay; format: functional; details: SF-268, 48 h
Procedure, shortened: (§3)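 NCI cell lines were run by the Monks method: cells were plated with compounds from DMSO stocks and incubated 2 days at 37 °C in 5% CO2, in duplicate. Cells were fixed with cold TCA, stained with 0.4% SRB, and the bound dye was solubilized in 10 mM tris-base and read at 515 nm. The zero-day control was subtracted, and GI50 was taken from the curves.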

[5] = test system: Saccharomyces cerevisiae; assay: Antifungal activity against Saccharomyces cerevisiae ATCC 9763; format: functional
Procedure, shortened: (§4)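 CLSI M27-A3 broth microdilution in RPMI-1640 buffered to pH 7.0 with MOPS. Inoculum 1-5 × 10^3 CFU/mL. Compound twofold dilutions from 250 to 0.24 µg/ml, final DMSO <1%. Incubated at 35 °C in a moist, dark chamber and read at 48 h. MIC is the lowest concentration giving total growth inhibition. For MFC, 5 µL from clear wells was plated in duplicate on SDA; MFC is the lowest concentration with no growth.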

[6] = test system: Cryptococcus neoformans; assay: Antifungal activity against Cryptococcus neoformans ATCC 32264; format: functional; procedure, shortened: as §4
[7] = test system: Aspergillus niger; assay: Antifungal activity against Aspergillus niger ATCC 9029; format: functional; procedure, shortened: as §2
[8] = test system: Aspergillus fumigatus; assay: Antifungal activity against Aspergillus fumigatus ATCC 26934; format: functional; procedure, shortened: as §2
[9] = test system: Candida albicans; assay: Antifungal activity against Candida albicans ATCC 10213; format: functional; procedure, shortened: as §4
[10] = test system: NCI-H460; assay: Cytotoxicity against human H460 cells assessed as cell growth after 2 days by sulforhodamine B assay; format: functional; details: NCI-H460, 48 h; procedure, shortened: as §3
[11] = test system: Nannizzia gypsea; assay: Antifungal activity against Microsporum gypseum C 115 2000; format: functional; procedure, shortened: as §1
[12] = test system: MCF7; assay: Cytotoxicity against human MCF7 cells assessed as cell growth after 2 days by sulforhodamine B assay; format: functional; details: MCF7, 48 h; procedure, shortened: as §3
[13] = test system: Trichophyton mentagrophytes; assay: Antifungal activity against Trichophyton mentagrophytes ATCC 9972; format: functional; procedure, shortened: as §1
[14] = test system: Candida tropicalis; assay: Antifungal activity against Candida tropicalis C 131 2000; format: functional; procedure, shortened: as §4

Row | SMILES | HC50 [1] [µg/mL] | MFC [2] [µg/mL] | MIC [2] [µg/mL] | MFC [3] [µg/mL] | MIC [3] [µg/mL] | GI50 [4] [µg/mL] | MFC [5] [µg/mL] | MIC [5] [µg/mL] | MFC [6] [µg/mL] | MIC [6] [µg/mL] | MFC [7] [µg/mL] | MIC [7] [µg/mL] | MFC [8] [µg/mL] | MIC [8] [µg/mL] | MIC [9] [µg/mL] | GI50 [10] [µg/mL] | MFC [11] [µg/mL] | MIC [11] [µg/mL] | GI50 [12] [µg/mL] | MFC [13] [µg/mL] | other results
1 | O=C1C=CC(=O)N1c1ccc(Cl)cc1 | > 250 | 7.81 (≈ 37.6 µM) | 3.9 (≈ 18.8 µM) | 125 (≈ 602 µM) | 62.5 (≈ 301 µM) | > 10 | 7.81 (≈ 37.6 µM) | 3.9 (≈ 18.8 µM) | 7.81 (≈ 37.6 µM) | 3.9 (≈ 18.8 µM) | 62.5 (≈ 301 µM) | 31.2 (≈ 151 µM) | 125 (≈ 602 µM) | 62.5 (≈ 301 µM) | 62.5 (≈ 301 µM) | > 10 | 7.81 (≈ 37.6 µM) | 3.9 (≈ 18.8 µM) | > 10 | 7.81 (≈ 37.6 µM) | MFC [9]: 62.5 µg/mL (≈ 301 µM); MIC [13]: 3.9 µg/mL (≈ 18.8 µM); MFC [14]: 15.6 µg/mL (≈ 75.3 µM); MIC [14]: 7.81 µg/mL (≈ 37.6 µM)
2 | CC1=CC(=O)N(CCc2ccccc2)C1=O | > 250 | 15.6 (≈ 72.6 µM) | 7.81 (≈ 36.3 µM) | 250 (≈ 1160 µM) | 62.5 (≈ 290 µM) | > 10 | 62.5 (≈ 290 µM) | 31.2 (≈ 145 µM) | 62.5 (≈ 290 µM) | 31.2 (≈ 145 µM) | 250 (≈ 1160 µM) | 62.5 (≈ 290 µM) | 31.2 (≈ 145 µM) | 31.2 (≈ 145 µM) | 62.5 (≈ 290 µM) | > 10 | 7.81 (≈ 36.3 µM) | 3.9 (≈ 18.1 µM) | > 10 | 62.5 (≈ 290 µM) | MFC [9]: 125 µg/mL (≈ 581 µM); MIC [13]: 31.2 µg/mL (≈ 145 µM); MFC [14]: 250 µg/mL (≈ 1160 µM); MIC [14]: 125 µg/mL (≈ 581 µM)
3 | O=C1C=CC(=O)N1CCCc1ccccc1 | > 250 | 1.95 (≈ 9.06 µM) | 1.95 (≈ 9.06 µM) | 62.5 (≈ 290 µM) | 31.2 (≈ 145 µM) | 5.8 (≈ 26.9 µM) | 1.95 (≈ 9.06 µM) | 0.97 (≈ 4.51 µM) | 31.2 (≈ 145 µM) | 15.6 (≈ 72.6 µM) | 15.6 (≈ 72.6 µM) | 15.6 (≈ 72.6 µM) | 31.2 (≈ 145 µM) | 15.6 (≈ 72.6 µM) | 3.9 (≈ 18.1 µM) | > 10 | 1.95 (≈ 9.06 µM) | 0.97 (≈ 4.51 µM) | 5.2 (≈ 24.2 µM) | 7.81 (≈ 36.3 µM) | MIC [13]: 3.9 µg/mL (≈ 18.1 µM); MFC [14]: 15.6 µg/mL (≈ 72.6 µM); MIC [14]: 3.9 µg/mL (≈ 18.1 µM)
4 | O=C1C=CC(=O)N1Cc1ccccc1 | > 250 | 7.81 (≈ 41.7 µM) | 3.9 (≈ 20.8 µM) | 125 (≈ 668 µM) | 62.5 (≈ 334 µM) | > 10 | 15.6 (≈ 83.5 µM) | 7.81 (≈ 41.7 µM) | 15.6 (≈ 83.5 µM) | 7.81 (≈ 41.7 µM) | 62.5 (≈ 334 µM) | 31.2 (≈ 167 µM) | 250 (≈ 1340 µM) | 125 (≈ 668 µM) | 3.9 (≈ 20.8 µM) | > 10 | 7.81 (≈ 41.7 µM) | 3.9 (≈ 20.8 µM) | > 10 | 7.81 (≈ 41.7 µM) | MFC [9]: 7.81 µg/mL (≈ 41.7 µM); MIC [13]: 3.9 µg/mL (≈ 20.8 µM); MIC [14]: 15.6 µg/mL (≈ 83.5 µM)
5 | CC(C)(C)c1ccccc1N1C(=O)C=CC1=O | > 250 | 3.9 (≈ 17 µM) | 1.95 (≈ 8.5 µM) | 62.5 (≈ 273 µM) | 62.5 (≈ 273 µM) | > 10 | 7.81 (≈ 34.1 µM) | 3.9 (≈ 17 µM) | 7.81 (≈ 34.1 µM) | 3.9 (≈ 17 µM) | 125 (≈ 545 µM) | 62.5 (≈ 273 µM) | 31.2 (≈ 136 µM) | 15.6 (≈ 68.2 µM) | 3.9 (≈ 17 µM) | > 10 | 3.9 (≈ 17 µM) | 1.95 (≈ 8.5 µM) | > 10 | 3.9 (≈ 17 µM) | MFC [9]: 3.9 µg/mL (≈ 17 µM); MIC [13]: 1.95 µg/mL (≈ 8.5 µM); MFC [14]: 3.9 µg/mL (≈ 17 µM); MIC [14]: 3.9 µg/mL (≈ 17 µM)
6 | CCCN1C(=O)C=CC1=O | > 250 | 7.81 (≈ 56.1 µM) | 3.9 (≈ 28 µM) | 15.6 (≈ 112 µM) | 15.6 (≈ 112 µM) | > 10 | 31.2 (≈ 225 µM) | 15.6 (≈ 112 µM) | 15.6 (≈ 112 µM) | 7.81 (≈ 56.1 µM) | 15.6 (≈ 112 µM) | 15.6 (≈ 112 µM) | 31.2 (≈ 225 µM) | 15.6 (≈ 112 µM) | 62.5 (≈ 449 µM) | > 10 | 7.81 (≈ 56.1 µM) | 3.9 (≈ 28 µM) | > 10 | 7.81 (≈ 56.1 µM) | MFC [9]: 125 µg/mL (≈ 898 µM); MIC [13]: 7.81 µg/mL (≈ 56.1 µM); MFC [14]: 125 µg/mL (≈ 898 µM); MIC [14]: 62.5 µg/mL (≈ 449 µM)

Source: ChEMBL document CHEMBL1772954, “Antifungal, cytotoxic and SAR studies of a series of N-alkyl, N-aryl and N-alkylphenyl-1,4-pyrrolediones and related compounds” (Bioorg Med Chem, 2011)
